What was measured:
Type in all cases: functional
[1] = organism: Rattus norvegicus; assay: Compound (1 mM) to block the increase in the permeability of the neuronal sodium ions in rat striatum slices by excitatory 0.5 mM of L-GLutamic acid.
Outline: (§1)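 Values are percent of the efflux increase given by the agonist alone (100%), as mean ± standard deviation of at least triplicate experiments. Difference from control was tested by variance analysis.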

[2] = organism: Rattus norvegicus; assay: Compound (1 mM) to block the increase in the permeability of the neuronal sodium ions in rat striatum slices by excitatory 0.1 M of Quis qulalic acid; conditions: in the assay text read “0.1 mM” for “0.1 M”; outline: as §1
[3] = organism: Mus musculus; assay: Effective dose required to protect mice from picrotoxin-induced seizures
Outline: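 CD1 mice of either sex (20–30 g), unanaesthetised, received 5 μL of drug in phosphate-buffered saline pH 7.4, or vehicle, icv (1 mm posterior, 1 mm lateral to bregma, 2.6 mm deep). Picrotoxin 3 mg/kg was given iv in the tail vein 10 min later. Stage 5 seizures were scored over 30 min, with at least 8 mice per group, and ED50 was calculated.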

[4] = organism: Rattus norvegicus; assay: Compound (1 mM) to block the increase in the permeability of the neuronal sodium ions in rat striatum slices by excitatory 0.1 mM of Kainic Acid.; outline: as §1
[5] = organism: Rattus norvegicus; assay: Compound (1 mM) to block the increase in the permeability of the neuronal sodium ions in rat striatum slices by excitatory 30 uM of N-methyl-D-aspartic acid; outline: as §1

C=C(C)[C@H]1CN[C@H](C(=O)O)[C@H]1CC(=O)NC(CCC(=O)O)C(=O)O (stereo not given in full) gave a Mean response [1] of 90, a Mean response [2] of 69 and an ED50 [3] of 170 nM. The Mean response [4] was 84 and the Mean response [5] was 16.
